Bioassay records: PubChem BioAssay, several laboratories
Shown are actives, neighbours in structure and some others; about 7.9% of the full set was active somewhere.
JNK3 blocker – JNK3 kinase activity inhibitors, primary screen, biochemical, human, purified enzyme; AID 746, 2007; Mitogen-activated protein kinase 10 (Homo sapiens), P53779; 0.61% of 60,000 active; HTS; inhibition, % at 8 µM; in the data active = inhibition above about 17%
Target sequence (P53779 whole entry, looked up): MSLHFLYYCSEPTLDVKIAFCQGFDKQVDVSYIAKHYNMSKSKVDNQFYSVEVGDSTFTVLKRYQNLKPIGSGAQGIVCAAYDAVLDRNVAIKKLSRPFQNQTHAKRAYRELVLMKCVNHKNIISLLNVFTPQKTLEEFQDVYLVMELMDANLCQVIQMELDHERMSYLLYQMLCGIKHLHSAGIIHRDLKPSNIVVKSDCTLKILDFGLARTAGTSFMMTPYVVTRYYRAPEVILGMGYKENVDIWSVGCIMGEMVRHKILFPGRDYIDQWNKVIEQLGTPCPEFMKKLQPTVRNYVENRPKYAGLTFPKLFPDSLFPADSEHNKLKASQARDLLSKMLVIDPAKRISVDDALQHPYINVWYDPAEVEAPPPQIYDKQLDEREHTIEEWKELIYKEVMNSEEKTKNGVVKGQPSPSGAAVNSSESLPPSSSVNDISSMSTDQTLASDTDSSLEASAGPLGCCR
HEK293 NFkB inh – inhibitors of PMA/ionomycin-induced NF-kB reporter, primary screen, antigen receptor NF-kB inhibitor project, cell-based, HEK-293 luciferase reporter, luminescence | HEK-293 NF-kB luciferase reporter | inhibition, % at 3 µM | 0.21% of 62,000 active | AID 465, 2006;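 active = inhibition above the mean of all tested compounds plus 3 SD, cut at about 40% in these data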
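System – HEK-293 cells with stable firefly luciferase reporter driven by four HIV NF-kB elements · Doses – one dose, 3 µM · Schedule – 1 h compound pre-incubation, 16 h PMA/ionomycin at 37 °C · Technique – luminescence from luciferase substrate reagent · Measure – percent inhibition normalized per plate to DMSO and reference-inhibitor controls · Replicates – tested once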
SF-1 act – activators of human SF-1, primary screen, cell-based, CHO-K1, Gal4-SF-1 LBD, luciferase luminescence | Steroidogenic factor 1 (Homo sapiens), Q13285 | activation, % at 10 µM | 1.9% of 65,000 active | CHO-K1 Gal4-SF-1 LBD luciferase reporter; % increase over DMSO SF-1-specific signal | AID 522, 2006;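 active = activation above the mean activation of all tested compounds plus 3 SD, cut at about 50% in these data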
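Assay system: CHO-K1 cells co-transfected with Gal4 DBD–human SF-1 LBD, 5xGal4 luciferase reporter / Input: 4,000 cells per well / Incubation: 20 h compound exposure at 37 °C after 1 h cell settling / Detection: SteadyLite luciferase luminescence / Control set: DMSO negative control and −SF1 background wells / Replication: one test per compound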
D1 allo mod – D1 CRE-luciferase signal change, two-sided – cell-based, HEK293 D1, dopamine EC30, D1 allosteric modulator project, primary screen. D(1A) dopamine receptor (Homo sapiens), P21728. dopamine EC30 potentiation; actives deviate in either direction. B-score at 10 µM. 5.9% of 58,000 active. AID 641, 2007;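 active = luminescence count or its row- and column-corrected plate score outside the 99.7% band of the plate's sample wells, on either side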
RORa activator – activators of orphan receptor RORA, primary screen, cell-based, luminescence; 1.5% of 65,000 active; CHO-K1 Gal4-RORA LBD luciferase reporter; percent increase over mock-subtracted basal signal; activation, % at 10 µM; Nuclear receptor ROR-alpha (Homo sapiens), P35398;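 active = activation above the mean of all tested compounds plus 3 SD, cut at about 49% in these data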
Of the large screens only hits and unclear results are named; the others gave an inactive call.

O=C(OCc1nc2ccccc2s1)c1cnccn1	SF-1 act 54.3, RORa activator 53.1 (no result: D1 allo mod)
Clc1ccc(-c2nnc(-c3ccccc3Cl)o2)cc1	RORa activator 86
Cc1ccc(NC(=O)c2nnn(-c3cc(C)cc(C)c3)c2N)cc1	SF-1 act 70, RORa activator 66
O=C(CNC(=O)c1ccc(Br)o1)Nc1cccc(-c2cnc3ccccc3n2)c1	JNK3 blocker 20
CCN(CC)c1ccc(NC(=O)C2CC3CCC2C3)cc1 (stereo not given)	RORa activator 54.6
O=c1cc(Nc2ccc3c(c2)OCO3)[nH]c(=O)n1-c1ccc(Br)cc1	D1 allo mod -7.65 (no result: JNK3 blocker)
O=C(Cc1ccccc1)Nc1ccc(CN2CCOCC2)cc1	RORa activator 56
CCC1CCCCN1C(=O)c1cc(-c2ccc(Cl)c(Cl)c2)on1 (stereo not given)	RORa activator 54
CCN(CC)C(=O)CCCOc1ccc(Cl)cc1Cl	RORa activator 54
O=C(COc1ccccc1)Nc1nc2ccccc2[nH]1	SF-1 act 60.3, RORa activator 55.1
O=C(CCN1CCc2ccccc2CC1)c1ccc2c(c1)OCCO2	none (no result: HEK293 NFkB inh, D1 allo mod)
Cc1nnc(N)nc1C	none
O=C(OCc1nc2ccccc2s1)c1cccs1	SF-1 act 50.1, RORa activator 52.7
CCOc1ccc(-c2nc(CSCC(=O)NCc3ccco3)c(C)o2)cc1	HEK293 NFkB inh 83.1
Oc1ccc(-c2cccc(-c3ccc(O)cc3)n2)cc1	RORa activator 51.8
CCCCN1C2=NCCCN2c2cc(C)c(C)cc21	D1 allo mod -3.4
COc1ccc(-c2[nH]c(-c3cccc(OC)c3)nc2SCC(=O)NCc2ccco2)cc1	none
O=C(NCCC1=CCCCC1)c1ccc2c(=O)n3c(nc2c1)CCCCC3	none
N#Cc1c(/N=C/c2cccs2)sc2c1CCC2	none
Cc1c(C(=O)COC(C)(C)C)[nH]c2ccccc12	none
Nc1nc(NC(=O)c2cccs2)nn1-c1ccccc1	SF-1 act 77 (no result: HEK293 NFkB inh)
O=C(Nc1cnc2ccccc2c1)c1cccc(-n2cnnn2)c1	SF-1 act 56
CC(=O)c1coc2ccc(OCC(=O)O)cc12	none
CC(C)(C)n1ncc2c(=O)n(CC(=O)NCc3ccccc3Cl)cnc21	SF-1 act 74
Cc1ccc(C(=O)CSC2=C(C#N)C(c3ccco3)C3=C(CCCC3=O)N2)cc1 (stereo not given)	none (no result: HEK293 NFkB inh, D1 allo mod)
COCCOC(=O)c1[nH]c2c(c1C)C(=O)C(C(=O)OC)C(C)C2 (stereo not given)	RORa activator 55.9
CCNc1nc(Oc2ccc(C(=O)OCC)cc2)nc(SC)n1	none (no result: JNK3 blocker)
CC(C)CC1NC(=O)N(CC(=O)c2ccc3c(c2)OCCO3)C1=O (stereo not given)	SF-1 act 83.9, RORa activator 57.4 (no result: JNK3 blocker)
COc1cccc(NC(=O)CSc2ncnc3c2oc2ccccc23)c1	none
O=C(c1cn(-c2ccccc2)nc1-c1ccncc1)n1nnc2ccccc21	D1 allo mod 12.3
O=C(Nc1ccc(S(=O)(=O)N2CCc3ccccc32)cc1)c1ccco1	D1 allo mod -4.87
CC1=C(C)CS(=O)N(S(=O)(=O)c2ccc(Cl)cc2)C1 (stereo not given)	JNK3 blocker 19.7
CC(C)c1ccc2oc(-c3cc(N)ccc3O)nc2c1	D1 allo mod -3.9
NC(=O)c1oc2ccccc2c1NC(=O)c1nc2ccccc2s1	SF-1 act 63.6, RORa activator 83.2
O=C(CCCn1c(=S)[nH]c2ccccc2c1=O)NCc1ccco1	JNK3 blocker 19
O=C(Nc1ccc(N2CCCCC2)cc1)c1cncc(Br)c1	RORa activator 78
CCn1c(SCC(=O)N2CCN(S(=O)(=O)c3ccccc3)CC2)nnc1-c1cccs1	none
O=C(Nc1ccc(N2CCOCC2)cc1)c1cc2ccccc2o1	RORa activator 74
Cn1cc(C(=O)NCCc2ccccc2)c(=O)c2cc(S(=O)(=O)N3CCOCC3)ccc21	none
Cc1nn2cc(-c3ccc(-c4ccccc4)cc3)nc2s1	D1 allo mod -3.96
CCN(CC)CCCNC(=O)c1cc(-c2ccc(Cl)cc2)on1	none
CN1C(=O)N2CN(C3CCCCC3)CN3C(=O)N(C)C1C23 (stereo not given)	none (no result: JNK3 blocker, HEK293 NFkB inh, SF-1 act, RORa activator)
Nc1ccc2oc(-c3cccc(Br)c3)nc2c1	none
Cc1ccc(C2CC(C(F)(F)F)n3nc(C(=O)NCC4CCCO4)cc3N2)cc1 (stereo not given)	none
Cn1cnc2cc(NC(=O)c3ccc(Cl)cc3)ccc21	SF-1 act 67, RORa activator 79
CN1CCN(c2ccc(C(=O)c3ccc(F)cc3)cc2)CC1	RORa activator 61
CCOC(=O)c1sc2nc(C)cc(C)c2c1N	none
Fc1ccc(-c2nc3n(n2)Cc2ccccc2-3)cc1	none
Cc1cc(SCCC(=O)O)nc2ccccc12	none (no result: HEK293 NFkB inh, D1 allo mod)
C[C@@H]1C[C@H]2[C@@H]3CCC4=CC(=O)C=C[C@]4(C)[C@@]3(F)[C@@H](O)C[C@]2(C)[C@H]1C(=O)CO	none (no result: HEK293 NFkB inh)
O=C(CCCN1CCOCC1)c1ccc2c(c1)OCCO2	SF-1 act 56
Cn1c(SCc2c(F)cccc2Cl)nnc1-c1cccs1	SF-1 act 58.4, RORa activator 102.1
CCN(CC)C(=O)C1CCN(S(=O)(=O)c2ccc(C3CNC(=O)C3)cc2)CC1 (stereo not given)	none
COC(=O)c1sc(N2C(=O)C(O)=C(C(=O)c3ccc(C)o3)C2c2ccc(F)cc2)nc1C (stereo not given)	none (no result: D1 allo mod)
O=C(O)CCC(=O)N1CCN(c2ccc(C(=O)c3ccc(F)cc3)cc2)CC1	none
O=C(NCc1ccc2c(c1)OCO2)c1ccccn1	none
CCOC(=O)N1CCN(c2ccc(C(=O)c3ccccc3)cc2F)CC1	RORa activator 57.6
O=C(Nc1ccc(CN2CCOCC2)cc1)c1cccs1	none
O=C(c1ccco1)N1CCN(c2ccc(Cl)cc2)CC1	RORa activator 98
O=C(c1ccc(C(=O)N2CCOCC2)nc1)N1CCOCC1	none
CC1CC(C)CN(c2ncnc3c2cnn3Cc2ccc(Cl)cc2)C1 (stereo not given)	none
CCOC(=O)c1nnn(-c2nonc2N)c1CN(C)Cc1ccccc1	none (no result: JNK3 blocker)
CCc1nn2cc(-c3ccccc3)nc2s1	D1 allo mod -8.3
COc1ccccc1C(=O)N1CCN(c2ccccn2)CC1	none
CCn1c(SCC(=O)N2c3ccccc3Sc3ccccc32)nnc1-c1ccco1	none
O=C(NCCCN1CCN(c2cccc(Cl)c2)CC1)C1CCC(=O)N1Cc1ccccc1Cl (stereo not given)	none
CCOC(=O)N1CCN(c2cc(C)c(C(C)=O)cc2F)CC1	none
